# Laboratory results reported in ChEMBL document CHEMBL4513216, “Probing the Open Global Health Chemical Diversity Library for Multistage-Active Starting Points for Next-Generation Antimalarials” (ACS Infect Dis, 2020).
# Assay: Toxicity liver stage against HepG2, at 10uM
# Type: cell-based
# Parameters: test concentration 10 uM, cell line HepG2-A16-CD81EGFP
# Settings: human, HepG2-A16-CD81EGFP cells; read-out: INHIBITION
# Outline: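 Uninfected HepG2-A16-CD81EGFP cells, 3 × 10^3 per well, 1536-well, plated on prespotted compound at 10 μM final, parasite-free screening media added to match infected plates; puromycin 10 μM positive, DMSO 0.5% negative; run in parallel with 48 h PbLuc assay at 37 °C, 5% CO2; viability by CellTiter-Glo luminescence, normalized to controls.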
row,Structure (SMILES),cytotoxicity at 10 µM [%]
1,CN(C)C(=O)c1cnc(-c2ccc3c(c2)OCO3)s1,5.29
2,CC(C)Oc1ccccc1OCCN1C(=O)CCNC1=O,-6.67
3,Cc1cc(CN2CCN(Cc3ccccc3F)CC2)no1,4.51
4,COc1ccc(C2CC(=O)NCc3nc4ccccn4c32)cn1 (configuration not stated),-3.95
5,CC(C)CCC(=O)Nc1ncn(CC(=O)N2CCCCCC2)n1,1.17
6,O=C(c1ccncc1)N1CCCn2nnc(COCCO)c2C1,10.5
7,Cc1csc(C2CCCCN2C(=O)CCCn2cncn2)n1 (configuration not stated),-8.23
8,CC(C)n1ccnc1C1CCN(C(=O)c2ccccn2)CC1,-2.85
9,Cc1ccc(-c2nc(CN3CCn4c(C)nnc4C3)cs2)o1,-19.2
10,CN1C(=O)C2(CC(=O)Nc3[nH]ncc32)c2cc(Cl)ccc21 (configuration not stated),-1.89
11,COc1ccc(OCCN2CCC(c3ccnn3CCO)CC2)cc1,-6.9
12,COCCN(Cc1ccc(F)cc1Cl)C(=O)c1cc[n+]([O-])cc1,4.75
13,Cc1noc(C)c1CN(C)C(=O)c1ccc(C(N)=O)nc1,-4.24
14,O=C(NCc1ccc(-n2cncn2)nc1)c1cc[nH]n1,-7.45
15,CC(C)C(=O)N1CCC12CCCN(C(=O)c1ccnnc1)C2 (configuration not stated),7.8
16,Cn1nc(CNC(=O)CC#N)c2c1CN(CC1CC1)CC2,7.4
17,CCN1CCOC(CNCc2cnc(N(CC)CC)s2)C1 (configuration not stated),0.598
18,Cc1cc(C)n(C2CCCN(C(=O)c3c[nH]c(=O)c(Cl)c3)C2)n1 (configuration not stated),-5.03
19,Cc1cnn(CC(=O)N2CCCN(c3ncccc3C#N)CC2)c1,-4.37
20,O=C(Nc1ncn(CC(=O)N2CCCCCC2)n1)C1CCCO1 (configuration not stated),-4.56
21,COc1ccc(CCN2CC(n3nc(C)cc3C)C2)cc1,-9.12
22,O=C(CCOc1cccc(F)c1)N1CCCC(n2cccn2)C1 (configuration not stated),-14.7
23,CC(C)CN1CC(c2nc(-c3ccsc3)c[nH]2)CC1=O (configuration not stated),6.65

row,Structure (SMILES),cytotoxicity at 10 µM [%]
1,Cc1nsc(NC(=O)NC2CCCOC2)n1 (configuration not stated),16
2,COCCCNC(=O)N1CCC(CNC(=O)c2cnn(C)c2)CC1,-1.3
3,Cc1cc(-c2nn3c(C(C)C)nnc3s2)on1,0.9
4,N#CCC(=O)NCc1nnc2n1CCN(Cc1cccs1)C2,-136
5,O=C(O)CCCNC(=O)N1CCc2c([nH]c3ccc(Cl)cc23)C1,8.13
6,CC(=O)N1CCC2(CC1)CN(C)CC[C@H]2C(F)(F)F,-153
7,Cc1noc(CN(C)CC2CCN(CCO)CC2)n1,5.82
8,CN(C)CCN1CC(C(=O)N2CCC(c3cccc(O)c3)CC2)CC1=O (configuration not stated),0.0902
9,Cc1cc(C)cc(NC(=O)CN2CCCC(n3cncn3)C2)c1 (configuration not stated),-9.93
10,Cc1cc(-c2cnn(CCNC(=O)Cc3ccccn3)c2C2CC2)on1,2.8
11,Cc1ccccc1N1CCN(C(=O)CSc2ccncc2)CC1=O,6.71
12,CCc1nccn1C1CCCN(C(=O)Cc2cn3ccsc3n2)C1 (configuration not stated),-23
13,Cc1cc(CN2CCN(C(=O)NCc3ccc(C)s3)CC2)no1,-2.84
14,Cn1cc(S(=O)(=O)N2CCCC2Cn2ccnc2)cc1C(N)=O (configuration not stated),2.8
15,CCC(=O)N1CCc2[nH]cnc2C12CCN(C(=O)CCS(C)(=O)=O)CC2,-14.4
16,COc1ccc2c(c1)C(=O)N(C)C1(CCN(CC3CC3)CC1)N2,6.4
17,CCc1ccc(CN2CCC(=O)N(CC3CC3)C(C(C)C)C2)nc1 (configuration not stated),2.08
18,CCn1cnnc1CNC(=O)CCC(=O)c1ccc2c(c1)OCCO2,-3.59
19,Cc1cc(CC(C)NC(=O)c2n[nH]c3c2CCC3)n[nH]1 (configuration not stated),-144
20,NC(=O)CN1CCC(Nc2ccnc3ccc(Cl)cc23)CC1,31.8
21,NCC(=O)N1CCCC(c2ccnc(Nc3cnccn3)n2)C1 (configuration not stated),2.66
22,CC1CN(CC(=O)NCc2ccccn2)CCN1Cc1nccn1C (configuration not stated),-4.07
23,O=C(O)[C@@H]1CN(CC(=O)N2CCCCC2)C[C@H]1c1ccc(F)cc1,-3.95

row,Structure (SMILES),cytotoxicity at 10 µM [%]
1,CN(C(=O)NCc1ccncc1)C1CCCN(c2ccccc2)C1=O (configuration not stated),-8.86
2,CCC(=O)N1CCC(Oc2ccc(C(=O)NCCN(C)C)cc2Cl)CC1,4.12
3,O=C(CO)N1CCC(F)(F)C2(CCN(c3ccccc3)C2)C1 (configuration not stated),13.8
4,NS(=O)(=O)N1CCC(C(=O)Nc2cccc(OC(F)F)c2)CC1,-9.5
5,CCn1cc(CN2CCCC2c2nc(C(C)C)no2)cc1C#N (configuration not stated),1.44
6,Cc1cnn(C(C)C2CC2)c1NC(=O)c1ncccc1O (configuration not stated),7.4
7,Cc1cc(C)n(CC2CCCN2C(=O)c2cccc3c2OCCO3)n1 (configuration not stated),-11.8
8,CCC(NC(=O)NCc1cccc(N(C)C)n1)c1ccccc1OC (configuration not stated),29.1
9,O=C(Cc1cccnc1)N1CC(Cc2nccc3cc[nH]c23)C1,4.87
10,COCCC(=O)N1CCCC([C@@H]2C[C@H](C(F)F)n3ncnc3N2)C1 (some centres not stated),-1.28
11,Oc1cccc(CN2C[C@@H]3CC[C@H]2CN(Cc2cccnc2)C3)c1,-121
12,O=C(c1ccccc1)N1C[C@H]2CC[C@@H](C1)N(Cc1cc(F)ccc1Cl)C2,-4.39
13,Cc1nc(C)n(CC2CCCN(c3ncnc4ccsc34)C2)n1 (configuration not stated),42.4
14,COCc1ncn2c1CN(C(=O)c1cccc3cccnc13)CC2,-19.7
15,Cc1ccc(O)c(CNC2CCc3nc(C(C)C)nn3C2)n1 (configuration not stated),-8.54
16,CN(C)Cc1cc(C2CCN(C(=O)C3CC34CCC4)CC2)nn1C (configuration not stated),-15
17,CCO[C@H]1CO[C@@]2(CCCN(C(=O)c3ccc(OC)c(F)c3)C2)C1,5.69
18,CC(C)Cc1cc(C(=O)NCC(O)c2ccc(F)cc2)n(C)n1 (configuration not stated),-2.96
19,CCC(NC(=O)NC1CCN(S(C)(=O)=O)CC1)c1cccs1 (configuration not stated),-11.6
20,CC(=O)Nc1nc(C2CCN(C(=O)c3cncs3)CC2)cs1,-8.91
21,Cc1cnc(CNC(=O)NCCOc2ncccc2Cl)s1,8.35
22,Cc1noc(C)c1CNC(=O)N1CCN(Cc2cscn2)CC1,-6.31
23,CC(C)c1nc(CS(=O)(=O)Cc2noc(C3CC3)n2)cs1,6.16

row,Structure (SMILES),cytotoxicity at 10 µM [%]
1,Cc1nccc(C(=O)N2CCCC2c2c(C)nn(C)c2C)n1 (configuration not stated),-2.42
2,CCN(CC)CCSc1ncnc2[nH]ncc12,-4.44
3,Cc1cnn(C2CN(CC(=O)NCCOc3ccccc3)C2)c1,-16.7
4,CC(C)C(=O)N1CCc2c(CN(C)Cc3ccco3)cncc2C1,-5.69
5,CC(=O)NCC(=O)N1CCc2[nH]c(-c3ccccc3)nc2C1,-0.591
6,CCOCCC(=O)NCC(C)c1ccsc1 (configuration not stated),15.1
7,CCCN(Cc1cccnc1)C(=O)C1CCN(Cc2ccco2)CC1,0.376
8,Cc1c(C2SCC(=O)Nc3c2c(O)nn3C(C)C)cnn1C (configuration not stated),2.39
9,O=C1CCCN1CCCC(=O)N1CCCC(c2ccn[nH]2)C1 (configuration not stated),-22.8
10,O=C(COCc1nc(-c2ccncc2)no1)NC1CCCCC1,-8.19
11,O=C(NCCCNc1cccnc1)c1ccc2nccn2c1,-42.4
12,CN(C)CCNC(=O)C1Cc2nc(-c3ccccc3)sc2N1CC1CC1 (configuration not stated),5.15
13,Cc1ccc(F)c2c1CCCN2Cc1cc(=O)n(C)c(=O)n1C,13.6
14,COC(=O)[C@H]1CN(C(=O)NC(C)C)CCN1C(=O)C1CCCCC1,1.35
15,Cc1cccc(C)c1OC1CN(Cc2cnc(-c3ccco3)nc2)C1,6.17
16,O=C(c1coc2ccccc12)N1CCS(=O)(=O)CC1,2.64
17,CCOc1ncc(NC(=O)c2ccccn2)c(OCC)n1,-0.191
18,Cc1ncc(CN2CCCC(c3cc(C(N)=O)[nH]n3)C2)s1 (configuration not stated),-27.7
19,Cc1ccc(Cl)cc1NCc1nc2[nH]c(C)c(C)c(=O)n2n1,-4.96
20,Cc1nc(C)n(CC(=O)N2CCCC(c3cc4ccccc4cn3)C2)n1 (configuration not stated),-22.1
21,CN(CCC(F)(F)F)c1nc2ccccc2c(=O)[nH]1,-5.11
22,CN(CC(=O)NCCC#N)C(c1ccccc1)c1ccc(F)cc1 (configuration not stated),-4.34
23,O=C(Cc1ccon1)NC1CC2(CCC2)Oc2ccccc21 (configuration not stated),-6.71

row,Structure (SMILES),cytotoxicity at 10 µM [%]
1,Cc1noc(C[C@@H]2COC[C@H]3CN(S(=O)(=O)C4CC4)C[C@@H]23)n1,8.37
2,O=C([C@H]1C[C@H]2OCC[C@H]2N(C(=O)C2CCOCC2)C1)N1CCCCO1,-8.28
3,N#Cc1ccc(CN2C(=O)c3ccccc3CS2(=O)=O)cc1,-4.17
4,O=c1ccc(-c2cccs2)nn1CN1CCc2ccccc2C1,14.3
5,CC1(C)CC(N(Cc2ccccc2)Cc2cccnc2)CC(C)(C)N1,2.67
6,OCCNC1CSCCc2ccccc21 (configuration not stated),-1.44
7,Cc1nc(CN2CCCC2c2[nH]ncc2C(=O)N(C)C)cs1 (configuration not stated),-0.722
8,CCC(O)CN1CCN(C(=O)Cc2ccc(C)nc2)CC1 (configuration not stated),-9.24
9,Cc1ccc(F)c2c1CCCN2C(=O)c1cn(CC(=O)N(C)C)nn1,-0.367
10,Cc1cc(C)n(-c2cncc(NCCNC(=O)C3CCCC3)n2)n1,3.51
11,O=S(=O)(c1ccccc1)N1CCC2(CCCN2Cc2ccc(Cl)cc2)C1 (configuration not stated),-66.3
12,O=C(NCc1cn2c(n1)CN(Cc1cccnc1)CC2)C1CCC1,6.76
13,CS(=O)(=O)NCCCN1CCCC1c1cccc(Br)c1 (configuration not stated),-2.51
14,Cc1ccc(N2CCC3(CCN(Cc4ccccn4)CC3)CC2)nn1,7.37
15,CCN1CC(=O)c2sc(NC(C)C)nc2C1,-10.6
16,Cc1cc(NC(=O)CN(CC2CCOC2)C2CC2)no1 (configuration not stated),1.65
17,O=C(C1CC2(CCNCC2)CN1)N1CCN(c2cccc(Cl)c2Cl)CC1 (configuration not stated),-13.9
18,Cc1ncsc1CN1C[C@@H]2CCCO[C@@H]2[C@H](N(C)C(C)C)C1,1.81
19,CN(C)CCN(Cc1ccc(Cl)cc1)C(=O)c1cnccn1,-1.85
20,CC(C)N(C)Cc1cncc2c1CCN(Cc1cccs1)C2,-112
